ChEMBL document CHEMBL3751733, “Synergistic Antifungal Meroterpenes and Dioxolanone Derivatives from the Endophytic Fungus Guignardia sp” (J Nat Prod, 2015)
≈ marks a conversion by molar mass, not a printed value. Calls of active or inactive are those of the source. The calls are words filed in the database; no cut-off is given here.

Columns and labels:
Candida albicans [1] = experiment: Antifungal activity against Candida albicans ATCC 24433 assessed as growth inhibition after 24 hrs by broth microdilution assay; assay type: functional; details: ATCC 24433, 24 h
In short: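 Broth microdilution: 24-h colonies suspended in 0.85% saline, diluted in RPMI-1640 with MOPS to 1.0 × 10^4 cfu/mL final, mixed 1:1 with sample; 35 °C, 24 h; OD 595 nm. MIC = lowest concentration giving 80% growth reduction. Fluconazole positive control; SD from three independent experiments.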

Candida albicans [2] = experiment: Antibiofilm activity against Candida albicans ATCC 24433 after 24 hrs by XTT-based colorimetric assay; assay type: functional; details: ATCC 24433, 24 h
In short: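 XTT assay: YPD overnight culture, PBS-washed, 1.0 × 10^6 cfu/mL in RPMI-1640/MOPS; biofilms formed at 37 °C for 24 h, washed, then treated 24 h at 37 °C; 0.5 mg/mL XTT for 2 h, read at 490 nm. MIC = lowest concentration giving ≥80% reduction in XTT signal.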

Candida albicans [3] = experiment: Antibiofilm activity against Candida albicans ATCC 24433 at 1000 ug/ml after 24 hrs by XTT-based colorimetric assay; assay type: functional, organism-based
In short: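 Biofilms grown from overnight YPD cells, PBS-washed and resuspended to 1.0 × 10^6 cfu/mL in RPMI-1640 plus MOPS, 37 °C for 24 h. After three PBS washes, treated a further 24 h at 37 °C. Then 0.5 mg/mL XTT for 2 h, read at 490 nm. MIC taken as the lowest concentration giving ≥80% reduction in XTT reduction.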

Candida albicans [4] = experiment: Antibiofilm activity against Candida albicans ATCC 24433 at 1000 ug/ml after 24 hrs by scanning electron microscopic analysis; assay type: functional, organism-based
In short: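 Biofilms grown from 1.0 × 10^6 cfu/mL suspensions on poly-L-lysine-treated glass coverslips, 37 °C for 24 h. PBS-washed three times, then exposed to drug for another 24 h. Fixed overnight in 2.5% glutaraldehyde in 0.2 M PBS (pH 7.2), then 1% osmium for 2 h. Ethanol-dehydrated, critical-point dried, gold-coated, and imaged by SEM at high vacuum, 10 kV.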

In the case of `OC(Cn1cncn1)(Cn1cncn1)c1ccc(F)cc1F` [FLUCONAZOLE], the MIC80 (Candida albicans [1]) is reported as 0.25 µg/mL (≈ 0.816 µM), the MIC80 (Candida albicans [2]) is reported as greater than 1000 µg/mL and the Activity (Candida albicans [3]) is reported as “inactive”. The Activity (Candida albicans [4]) was “inactive”.
